Results reported in ChEMBL document CHEMBL1154902, “Potent inhibitor scaffold against Trypanosoma cruzi trans-sialidase” (Bioorg Med Chem, 2010).

Columns and labels:
[1] = Selectivity for Trypanosoma cruzi trans-sialidase mutant over human Neu2
[2] = Noncompetitive inhibition of Trypanosoma cruzi trans-sialidase containing catalytic domain (N58F, R200K) and lectin-like domain (S495 K, V496G, E520K, D593G, I597D, H599R) mutation expressed in Escherichia coli JM109 by discontinuous fluorimetric assay using Lineweaver-Burke plot
Procedure, shortened: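 Same MuNANA hydrolysis assay with purified recombinant TcTS at 25 °C in Tris-HCl pH 7.5. MuNANA was varied over 25–200 µM against several inhibitor concentrations, in triplicate. The inhibition mode was assigned by best fit, and Ki for noncompetitive inhibition was taken from the Lineweaver–Burk double-reciprocal plot.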

Sialidase-2 = Sialidase-2 (Homo sapiens, UniProt Q9Y3R4); assay: Inhibition of human Neu2 assessed as MuNANA substrate hydrolysis in presence of 0.1% Triton X-100 by discontinuous fluorimetric assay
Procedure, shortened: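 Recombinant human Neu2 expressed from pET15b in E. coli BL21(DE3) and purified on DEAE and His-Trap columns. Reactions were quenched with 0.2 M Na2CO3 (pH 10), and released 4-methylumbelliferone was read at ex 355/em 460 nm. Runs were in duplicate or triplicate, corrected for compound fluorescence interference.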

[3] = Inhibition of Trypanosoma cruzi trans-sialidase containing catalytic domain (N58F, R200K) and lectin-like domain (S495 K, V496G, E520K, D593G, I597D, H599R) mutation expressed in Escherichia coli JM109 assessed as MuNANA substrate hydrolysis in presence of 0.1% Triton X-100 by discontinuous fluorimetric assay
Procedure, shortened: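 Recombinant TcTS lacking the C-terminal SAPA repeat, His-tagged (pTrcHisA) and purified by cation exchange, Ni affinity and gel filtration. Conditions: 8 ng/ml enzyme, 50 µM MuNANA, 50 mM Tris-HCl pH 7.5, 0.1% Triton X-100, 10% DMSO, 25 °C for 30 min. Stopped with 0.2 M Na2CO3 pH 10. Released Mu read at ex 355/em 460 nm in two or three replicates, corrected for compound fluorescence interference.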

Trypanosoma cruzi = assay: Antiparasitic effect against Trypanosoma cruzi assessed as induction of parasite lysis; assay type: functional, organism-based

Sialidase-2, sequence (Q9Y3R4 whole entry): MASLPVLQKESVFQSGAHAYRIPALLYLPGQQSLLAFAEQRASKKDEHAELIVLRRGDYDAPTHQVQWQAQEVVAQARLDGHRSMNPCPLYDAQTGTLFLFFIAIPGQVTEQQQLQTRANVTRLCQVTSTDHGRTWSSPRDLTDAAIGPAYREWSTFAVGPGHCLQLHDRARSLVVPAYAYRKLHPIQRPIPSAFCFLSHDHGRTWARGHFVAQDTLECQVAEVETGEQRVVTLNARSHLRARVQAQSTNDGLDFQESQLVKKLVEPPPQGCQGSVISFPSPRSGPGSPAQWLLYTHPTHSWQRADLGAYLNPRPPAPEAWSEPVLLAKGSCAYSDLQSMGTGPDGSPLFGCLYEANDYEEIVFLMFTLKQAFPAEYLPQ

Row | SMILES | Ratio IC50 [1] | Ki [2] | IC50 (Sialidase-2) | IC50 [3] | IC50 (Trypanosoma cruzi)
1 | O=C(O)c1cc(O)c2c(c1)C(=O)c1cc(O)c(Cl)c(O)c1C2=O | > 170 | 0.89 µM | > 100 µM | 0.58 µM | –
2 | O=c1cc(-c2ccccc2O)oc2cc(O)cc(O)c12 | 0.2 | – | 70 µM | 360 µM | –
3 | O=c1cc(-c2ccc(O)cc2)oc2cc(O)ccc12 | < 0.5 | – | 470 µM | > 1000 µM | –
4 | O=C(O)c1ccc2c(c1)C(=O)c1ccccc1C2=O | 1.9 | – | 800 µM | 430 µM | –
5 | O=c1cc(-c2ccc(O)cc2)oc2cccc(O)c12 | – | – | > 1000 µM | > 1000 µM | –
6 | O=c1cc(-c2ccccc2)oc2cccc(O)c12 [5-HYDROXYFLAVONE] | – | – | > 1000 µM | > 1000 µM | –
7 | Oc1cc(O)c2c(c1)O[C@@H](c1ccc(O)c(O)c1)[C@H](O)C2 [(-)-CATECHIN] | – | – | > 1000 µM | > 1000 µM | –
8 | COc1ccc(-c2cc(=O)c3c(O)cc(O)cc3o2)cc1 [ACACETIN] | – | – | > 1000 µM | > 1000 µM | –
9 | O=c1cc(-c2ccc(O)cc2)oc2cc(O)cc(O)c12 [APIGENIN] | 7.3 | 60 µM | 570 µM | 78 µM | 680 µM
10 | O=c1cc(-c2ccccc2)oc2cc(O)c(O)c(O)c12 [BAICALEIN] | 1.3 | – | 130 µM | 100 µM | –
11 | O=c1cc(-c2ccccc2)oc2cc(O)cc(O)c12 [CHRYSIN] | 2.6 | – | 890 µM | 340 µM | –
12 | O=C1c2cccc(O)c2C(=O)c2c(O)cccc21 [DANTHRON] | > 1.4 | – | > 1000 µM | 710 µM | –
13 | Cc1cc(O)c2c(c1)C(=O)c1cc(O)cc(O)c1C2=O [EMODIN] | 6.9 | – | 760 µM | 110 µM | –
14 | O=c1c(-c2ccc(O)cc2)coc2cc(O)cc(O)c12 [GENISTEIN] | 1.7 | – | 380 µM | 230 µM | –
15 | COc1cc(O)c2c(=O)cc(-c3ccc(O)cc3)oc2c1 [GENKWANIN] | – | – | > 1000 µM | 140 µM | –
16 | O=c1c(O)c(-c2ccc(O)cc2)oc2cc(O)cc(O)c12 [KAEMPFEROL] | 2.1 | – | 230 µM | 110 µM | –
17 | O=c1cc(-c2ccc(O)c(O)c2)oc2cc(O)cc(O)c12 [LUTEOLIN] | 5.9 | – | 130 µM | 22 µM | –
18 | O=c1c(O)c(-c2cc(O)c(O)c(O)c2)oc2cc(O)cc(O)c12 [MYRICETIN] | 8.8 | – | 150 µM | 17 µM | –
19 | O=c1c(O)c(-c2ccc(O)c(O)c2)oc2cc(O)cc(O)c12 [QUERCETIN] | 2.8 | – | 160 µM | 58 µM | –
20 | O=C(O)c1cc(O)c2c(c1)C(=O)c1cccc(O)c1C2=O [RHEIN] | 9.3 | – | 130 µM | 14 µM | –
21 | COc1cc(O)c2c(c1)O[C@H](c1ccc(O)cc1)CC2=O [SAKURANETIN] | < 0.9 | – | 890 µM | > 1000 µM | –
22 | O=c1cc(-c2ccc(O)cc2)oc2cc(O)c(O)c(O)c12 [SCUTELLAREIN] | 1.1 | – | 55 µM | 50 µM | –
23 | O=c1cc(-c2cc(O)c(O)c(O)c2)oc2cc(O)cc(O)c12 [TRICETIN] | 3.3 | – | 130 µM | 39 µM | –
